≈ marks a conversion by molar mass, not a printed value.

Assay [1] concerns E. faecalis MTCC 439. Put plainly: In vitro screening, % growth inhibition at 250 μg/mL. It counts as cell-based, Enterococcus faecalis. The settings on record: Enterococcus faecalis, MTCC439, 24 h, read-out: % inhibition at 250 μg/mL. The method, boiled down: (§1)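 Test compounds dissolved in DMSO and diluted in test medium. Mid-log cultures diluted in nutrient broth to McFarland standard and treated with 250 μg/mL in 96-well plates, 37 °C, 160 rpm, 24 h. Growth read as OD at 580 nm; % inhibition calculated from absorbance against untreated growth. Run twice on different occasions.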

Assay [2] has as its system P. auroginosa MTCC 2453. Described as above. Type of assay: cell-based, Pseudomonas auroginosa. The settings on record: for inhibition at 250 µg/mL: Pseudomonas, MTCC2453, 24 h, read-out: % inhibition at 250 μg/mL. In a few lines:
as §1

In assay [3] the test system is S. pneumoniae MTCC 655. Described as above. Type of assay: cell-based, Streptococcus pneumoniae. As to conditions: Streptococcus pneumoniae, MTCC655, 24 h, read-out: % inhibition at 250 μg/mL. In a few lines:
as §1

In assay [4] the test system is E. coli ATCC 25922. The assay is described as above. Type of assay: cell-based, Escherichia coli. The settings on record: Escherichia coli, ATCC25922, 24 h, read-out: % inhibition at 250 μg/mL. The method, boiled down:
as §1

The test system of assay [5] is P. aeruginosa. Put plainly: Synergistic assay with ciprofloxacin. Type of assay: cell-based. As to conditions: P. aeruginosa; 4l combined with CIP.
For assay [6], the system named is S. typhimurium. Put plainly: Synergistic assay with ciprofloxacin. It counts as cell-based, Salmonella typhimurium.
The test system of assay [7] is E. faecalis. Put plainly: Synergistic assay with ciprofloxacin. It counts as cell-based, Enterococcus faecalis.
Assay [8] concerns S. pneumoniae. Put plainly: Synergistic assay with ciprofloxacin. Type of assay: cell-based, Streptococcus pneumoniae.
The test system of assay [9] is E. coli. Kind of assay: Synergistic assay with ciprofloxacin. It counts as cell-based, Escherichia coli. As to conditions: E. coli; 4l combined with CIP.
Assay [10] deals with P. auroginosa MTCC 2453. Put plainly: MIC by broth microdilution. Type of assay: cell-based, Pseudomonas auroginosa. As to conditions: Pseudomonas, MTCC2453. On the technique in general: In broth dilution the organism is exposed to a series of concentrations in liquid medium.

Consider `CNC1=C([N+](=O)[O-])C2(C(=O)Nc3ccccc32)C2=C(CC(C)(C)CC2=O)O1` (centres unmarked) [Compound 4a, 7,7-Dimethyl-2-(methylamino)-3-nitro-7,8-dihydrospiro[chromene-4,3′-indoline]-2′,5(6 H)-dione], for which the inhibition at 250 µg/mL in assay [1] was 41.5%; in assay [2], 37.3%; in assay [3], 29.7%; in assay [4] it was 43.2%.
Take `O=C(O)c1cn(C2CC2)c2cc(N3CCNCC3)c(F)cc2c1=O` [CIP, ciprofloxacin, reference compound]: the MIC in combination in assay [5] was 0.5 µg/mL; in assay [6] (S. typhimurium, 4l combined with CIP), 0.25 µg/mL; in assay [7] (E. faecalis, 4l combined with CIP) it was 0.0625 µg/mL; in assay [8] (S. pneumoniae, 4l combined with CIP) it was 0.0625 µg/mL; in assay [9], 0.125 µg/mL. Further, the MIC (in general, the lowest concentration found to suppress growth) was determined as 0.25 µg/mL in assay [6] (Salmonella enterica, TYPHIMURIUM, read-out: MIC alone); 0.25 µg/mL in assay [7] (Enterococcus faecalis, read-out: MIC alone); 0.25 µg/mL in [8] (Streptococcus pneumoniae, read-out: MIC alone).
Take `CNC1=C([N+](=O)[O-])C2(C(=O)Nc3ccc(Br)cc32)c2c(c3ccccc3oc2=O)O1` (centres unmarked) [Compound 4k]: the inhibition at 250 µg/mL in assay [1] was 18.1%; in assay [2] it was 4.61%; in assay [3], 19.7%; in assay [4], 32%.
Consider `CNC1=C([N+](=O)[O-])C2(C(=O)Nc3ccc(Br)cc32)C2=C(CC(C)(C)CC2=O)O1` (centres unmarked) [Compound 4c], for which the inhibition at 250 µg/mL is 38.1% in [1], 100% in assay [2], 21.5% in assay [3] and 40.7% in assay [4]. Also, the “% inhibition at 250 μg/mL” value in assay [2] (P. auroginosa MTCC 2453, 250 μg/mL, 24 h) is listed as “complete growth inhibition”. This compound yielded an MIC in assay [10] of 250 µg/mL (≈ 558 µM).
With `CNC1=C([N+](=O)[O-])C2(C(=O)Nc3ccccc32)c2c(c3ccccc3oc2=O)O1` (centres unmarked) [Compound 4i], the inhibition at 250 µg/mL worked out at 7.5% in [1], 6.58% in assay [2], 1.96% in [3] and 15.4% in assay [4].
For `CNC1=C([N+](=O)[O-])C2(C(=O)Nc3ccc(Cl)cc32)C2=C(CC(C)(C)CC2=O)O1` (centres unmarked) [Compound 4b], in that order: 31.9%, 18%, 21.3% and 43.2%.
For `CNC1=C([N+](=O)[O-])C2(C(=O)Nc3ccc(Cl)cc32)c2c(c3ccccc3oc2=O)O1` (centres unmarked) [Compound 4j], in that order: 27.2%, 23.1%, 27.8% and 45.8%.
As to `CNC1=C([N+](=O)[O-])C2(C(=O)Nc3ccc([N+](=O)[O-])cc32)C2=C(CC(C)(C)CC2=O)O1` (centres unmarked) [Compound 4d], the inhibition at 250 µg/mL worked out at 30.4% in assay [1], 52.5% in assay [2], 23.2% in assay [3] and 36.1% in assay [4].

For the origin of these results see paper PMC6796888 (ACS Omega, 2019).
